Reference: ChEMBL document CHEMBL5380827, “Structure-Based Design of Y-Shaped Covalent TEAD Inhibitors” (J Med Chem, 2023)

Legend:
[1] = Inhibition of TEAD transcriptional activity in human NCI-H226 cells assessed as luciferase activity measured for 3 days by reporter gene assay; assay type: cell-based; details: NCI-H226, 72 h
Method in brief: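 NCI-H226 cells transduced with a pan-TEAD response element luciferase reporter lentivirus (8 μg/mL polybrene) and puromycin-selected. Seeded at 1000 cells per well in 384-well plates and treated with inhibitor for 3 days. Luciferase read with One-Glo and normalized to CellTiter-Glo viability.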

[2] = Inhibition of N-terminal His6-tagged human recombinant TEAD3 (216 to 434 residues)/ recombinant YBD (unknown origin) incubated for 5 hrs by TR-FRET assay
Method in brief: (§1)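 His-tagged TEAD YAP-binding domain protein (100 nM), expressed in Rosetta(DE3) pLysS and purified by cobalt resin then gel filtration. Protein preincubated with inhibitor for 5 h in 50 mM HEPES pH 7.5, 200 mM NaCl, 0.1% Pluronic F-68. Then 800 nM tracer WZJ-10 and anti-6His Tb cryptate (50 ng/mL final) added; TR-FRET read at 490/520 nm. Mean ± SEM of two experiments, each in biological triplicate.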

[3] = Inhibition of N-terminal His6-tagged human recombinant TEAD2 (217 to 447 residues)/ recombinant YBD (unknown origin) incubated for 5 hrs by TR-FRET assay; method in brief: as §1
[4] = Inhibition of N-terminal GST/His6-tagged human recombinant TEAD1 (209 to 424 residues)/YBD (unknown origin) incubated for 5 hrs by TR-FRET assay; method in brief: as §1
[5] = Inhibition of N-terminal His6-tagged human recombinant TEAD4 (209 to 427 residues)/ recombinant YBD (unknown origin) incubated for 5 hrs by TR-FRET assay; method in brief: as §1
NCI-H226 = experiment: Antiproliferative activity against human NCI-H226 cells assessed as reduction in cell viability measured for 5 days by celliter-glo assay; assay type: functional, cell-based; details: NCI-H226, 120 h
Method in brief: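 NCI-H226 mesothelioma cells grown in RPMI1640 with 10% FBS and 1% penicillin/streptomycin, seeded at 100 cells per well in 384-well plates. Inhibitor added by digital dispenser, 5-day incubation. CellTiter-Glo luminescence read after 20 min, normalized to DMSO-treated samples. Mean ± SD of n = 3 biological independent samples.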

[6] = Antiproliferative activity against human 94T778 cells assessed as reduction in cell viability measured for 5 days by celliter-glo assay; assay type: functional, cell-based; details: 94T778, 120 h
Method in brief: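 94T778 well-differentiated liposarcoma cells grown in RPMI1640 with 10% FBS and 1% penicillin/streptomycin. Treated with inhibitor for 5 days and viability read as CellTiter-Glo luminescence. Mean ± SD of n = 3 biological independent samples.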

| Compound | IC50 [1] | IC50 [2] | IC50 [3] | IC50 [4] | IC50 [5] | IC50 (NCI-H226) | IC50 [6] |
| --- | --- | --- | --- | --- | --- | --- | --- |
| CC#CC(=O)N1C[C@@H](n2cc(-c3cccnc3)nn2)[C@H](OCc2ccc(C(F)(F)F)cc2)C1 | 229 nM | 47 nM | 459 nM | 44 nM | > 10000 nM | – | – |
| CN(C)C/C=C/C(=O)N1C[C@@H](n2cc(-c3cccnc3)nn2)[C@H](OCc2ccc(C(F)(F)F)cc2)C1 | 1710 nM | 1640 nM | > 10000 nM | 1030 nM | > 10000 nM | – | – |
| C=C(F)C(=O)N1C[C@@H](n2cc(-c3cccnc3)nn2)[C@H](OCc2ccc(C(F)(F)F)cc2)C1 | 86 nM | 31 nM | 197 nM | 29 nM | 467 nM | 131 nM | 173 nM |
| C=C(C(=O)N1C[C@@H](n2cc(-c3cccnc3)nn2)[C@H](OCc2ccc(C(F)(F)F)cc2)C1)C(F)(F)F | 2740 nM | 19 nM | 19 nM | 42 nM | > 10000 nM | – | – |
| C=C(F)C(=O)N1C[C@@H](Nc2ncccn2)[C@H](OCc2ccc(C(F)(F)F)cc2)C1 | 17 nM | 32 nM | 275 nM | 47 nM | 71 nM | 24 nM | 40 nM |
| Cc1cccc([C@H](C)NC(=O)c2ccc3c(-c4ccc(C(F)(F)F)cc4)cccc3c2)n1 | – | 19 nM | 40 nM | 31 nM | 35 nM | – | – |
| C=CC(=O)N1C[C@@H](n2cc(-c3cccnc3)nn2)[C@H](OCC23CC4CC(CC(C4)C2)C3)C1 (mixture of isomers) | 1380 nM | 38 nM | 26 nM | 118 nM | 604 nM | – | – |
| C=CC(=O)N1C[C@@H](OCc2ccc(C(F)(F)F)cc2)[C@H](c2ccc(S(C)(=O)=O)cc2)C1 (racemic) | 153 nM | 51 nM | 305 nM | 51 nM | 83 nM | – | – |
| C=CC(=O)N1CC[C@@H](OCc2ccc(C(F)(F)F)cc2)[C@H](Nc2ncc(F)cn2)C1 (racemic) | 171 nM | 121 nM | 1240 nM | 56 nM | 427 nM | 246 nM | 1020 nM |
| C=CC(=O)N1C[C@@H](n2cc(-c3cccnc3)nn2)[C@H](OCc2ccc(C(F)(F)F)cn2)C1 (racemic) | 670 nM | 144 nM | 230 nM | 207 nM | 2480 nM | – | – |
| C=CC(=O)N1C[C@@H](n2cc(-c3cccnc3)nn2)[C@H](OCC2CCC(F)(F)CC2)C1 (racemic) | 467 nM | 68 nM | 50 nM | 264 nM | 685 nM | – | – |
| C=CC(=O)N1C[C@@H](n2cccn2)[C@H](OCc2ccc(C(F)(F)F)cc2)C1 (racemic) | 131 nM | 36 nM | 178 nM | 56 nM | 111 nM | 368 nM | 258 nM |
| C=CC(=O)N1C[C@@H](n2ncccc2=O)[C@H](OCc2ccc(C(F)(F)F)cc2)C1 (racemic) | 90 nM | 50 nM | 103 nM | 42 nM | 98 nM | 150 nM | 214 nM |
| C=CC(=O)N1C[C@@H](n2cc(-c3cccnc3)nn2)[C@H](OCc2ccc(C(F)(F)F)cc2)C1 (racemic) | 106 nM | 26 nM | 49 nM | 37 nM | 25 nM | 63 nM | 173 nM |
| C=CC(=O)N1C[C@@H](n2cc(-c3cccnc3)nn2)[C@H](OCc2ccc(C(F)(F)F)nc2)C1 (racemic) | 2210 nM | 834 nM | 911 nM | 391 nM | > 10000 nM | – | – |
| C=CC(=O)N1C[C@@H](n2cc(-c3cccnc3)nn2)[C@H](OCc2cc(Cl)cc(C(F)(F)F)c2)C1 (racemic) | 985 nM | 426 nM | 230 nM | 425 nM | > 10000 nM | – | – |
| C=CC(=O)N1CCN(c2ncccn2)CC(OCc2ccc(C(F)(F)F)cc2)C1 (racemic) | 522 nM | 429 nM | 578 nM | 80 nM | 236 nM | – | – |
| C=CC(=O)N1C[C@@H](n2cc(-c3ccncn3)nn2)[C@H](OCc2ccc(C(F)(F)F)cc2)C1 (racemic) | 206 nM | 51 nM | 103 nM | 40 nM | 718 nM | – | – |
| C=CC(=O)N1C[C@@H](Nc2ncccn2)[C@H](OCc2ccc(C(F)(F)F)cc2)C1 (racemic) | 14 nM | 30 nM | 9 nM | 29 nM | 25 nM | 16 nM | 34 nM |
| C=CC(=O)N1C[C@@H](n2cc(-c3cccnc3)nn2)[C@H](OCc2cc(C(F)(F)F)ccc2Cl)C1 (racemic) | 1720 nM | 215 nM | 604 nM | 100 nM | 4430 nM | – | – |
| C=CC(=O)N1C[C@@H](Nc2ncc(F)cn2)[C@H](OCc2ccc(C(F)(F)F)cc2)C1 (racemic) | 16 nM | 26 nM | 17 nM | 30 nM | 21 nM | 28 nM | 114 nM |
| C=CC(=O)N1C[C@@H](Cc2ccccn2)[C@H](OCc2ccc(C(F)(F)F)cc2)C1 (racemic) | 58 nM | 48 nM | 192 nM | 33 nM | 62 nM | 186 nM | 612 nM |
| C=CC(=O)N1C[C@@H](n2ccnn2)[C@H](OCc2ccc(C(F)(F)F)cc2)C1 (racemic) | 153 nM | 20 nM | 79 nM | 31 nM | 406 nM | – | – |
